Reference: ChEMBL document CHEMBL2203249, “Optimization of a small tropomyosin-related kinase B (TrkB) agonist 7,8-dihydroxyflavone active in mouse models of depression” (J Med Chem, 2012)
Active and inactive are the calls of the source. The calls are words filed in the database; no cut-off is given here.

Key:
HepG2 [1] = test: Genotoxicity in human HepG2 cells assessed as micronuclei formation at 50 uM after 24 hrs by DAPI staining; assay type: toxicity, cell-based; details: hepg2, 24 h
In short: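 HepG2 cells were exposed to 50 μM for 24 h, with benzo(a)pyrene as positive control. Cells were swollen in hypotonic KCl/NaCl for 10 min at 37°C, fixed in methanol/acetic acid 3:1 and stained with DAPI at 2 μg/ml. Three independent experiments, one-way ANOVA.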

Mus musculus [2] = test: Agonist activity at TrkB receptor in C57BL/J6 mouse brain assessed as TrkB phosphorylation at tyrosine 816 in hippocampus at 1 mg/kg, po after 4 hrs by immunoblotting analysis; assay type: functional, organism-based; set-up: dose 1 mg/kg
In short: (§1)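 Male C57BL/6 mice, two months old, received a single 1 mg/kg oral dose, with saline controls. Brain or hippocampus was collected 4 h later (time-course samples at various times). Homogenates were ultracentrifuged and 40 μg supernatant was immunoblotted for p-TrkB, p-Akt and p-MAPK.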

Mus musculus [3] = test: Agonist activity at TrkB receptor in C57BL/J6 mouse brain assessed as Akt phosphorylation at serine 473 in hippocampus at 1 mg/kg, po after 4 hrs by ELISA; assay type: functional, organism-based; set-up: dose 1 mg/kg
In short: (§2)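 Male C57BL/6 mice, two months old, received a single 1 mg/kg oral dose, with saline controls. Brain was taken at set time points and lysed. Phospho-Akt S473 was measured by sandwich ELISA on 20 μg lysate: overnight capture at 4°C, detection antibody, HRP secondary and TMB, read at 450 minus 650 nm. Two replicate experiments, one-way ANOVA against control.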

[4] = target: BDNF/NT-3 growth factors receptor (Rattus norvegicus) (UniProt Q63604); test: Agonist activity at TrkB receptor in E17 rat embryo primary neurons assessed as TrkB phosphorylation at tyrosine 817 at 500 nM after 15 mins by immunoblotting analysis; assay type: functional
In short: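 Primary cortical cultures from E17 rat embryos were exposed to 500 nM for 15 min. Lysates were immunoblotted for p-TrkB and p-Akt (20 μg per lane). Two replicate experiments.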

HepG2 [5] = test: Cytotoxicity against human HepG2 cells assessed as cell death upto 100 uM after 24 hrs by LDH assay; assay type: cell-based; details: hepg2, 24 h
In short: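 HepG2 cells were exposed to a range of concentrations up to 100 μM for 24 h, and cytotoxicity was measured by LDH release. n=3.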

HepG2 [6] = test: Genotoxicity in human HepG2 cells assessed as induction of DNA lesion at 100 uM after 24 hrs by comet assay; assay type: toxicity, cell-based; details: hepg2, 24 h
In short: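 HepG2 cells were exposed to 100 μM for 24 h, with etoposide as positive control. Cells were embedded in agarose, lysed 2 h at 4°C at pH 10, unwound 40 min in alkali at pH >13 and electrophoresed at 25 V for 30 min at 4°C. After ethidium bromide staining, comet-tail nuclei were counted in >100 cells per field. Three independent experiments, one-way ANOVA.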

Mus musculus [7] = test: Agonist activity at TrkB receptor in C57BL/J6 mouse brain assessed as MAPK phosphorylation in hippocampus at 1 mg/kg, po after 4 hrs by immunoblotting analysis; assay type: functional, organism-based; set-up: dose 1 mg/kg; in short: as §1
Mus musculus [8] = test: Volume of distribution in mouse at 1 mg/kg, iv by HPLC analysis; assay type: ADME, organism-based; set-up: dose 1 mg/kg, route intravenous; details: in vivo
In short: (§3)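 Mice (20–30 g, 6–8 weeks old) were dosed i.v. or orally. Blood was drawn into lithium-heparin tubes at 3, 10, 30, 60, 120, 240, 360 and 480 min, with 3 mice per time point. Plasma was separated at 2500 × g for 15 min at 4°C within 1 h and stored at −20°C. Samples were analysed by HPLC, and AUC was calculated by the linear/log trapezoidal method.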

Mus musculus [9] = test: AUC last in mouse at 1 mg/kg, iv by HPLC analysis; assay type: ADME, organism-based, Plasma; set-up: time 0 - last, dose 1 mg/kg, route intravenous; details: in vivo
In short: (§4)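 Mice of 20–30 g, 6–8 weeks old, dosed i.v. or orally. Blood was drawn at 3, 10, 30, 60, 120, 240, 360 and 480 min into lithium-heparin tubes, spun at 2500 × g for 15 min at 4°C within 1 h and stored at −20°C. Plasma was analysed by HPLC, 3 mice per time point. AUC was calculated by the linear/log trapezoidal method.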

Mus musculus [10] = test: Volume of distribution at steady state in mouse at 1 mg/kg, iv by HPLC analysis; assay type: ADME, organism-based; set-up: dose 1 mg/kg, route intravenous; details: in vivo; in short: as §3
Mus musculus [11] = test: AUC (infinity) in mouse at 1 mg/kg, iv by HPLC analysis; assay type: ADME, organism-based, Plasma; set-up: time infinity, dose 1 mg/kg, route intravenous; details: in vivo; in short: as §4
Mus musculus [12] = test: Agonist activity at TrkB receptor in C57BL/J6 mouse brain assessed as Akt phosphorylation at serine 473 in hippocampus at 1 mg/kg, po after 4 hrs by immunoblotting analysis; assay type: functional, organism-based; set-up: dose 1 mg/kg; in short: as §1
Mus musculus [13] = test: Elimination half life in mouse at 1 mg/kg, iv by HPLC analysis; assay type: ADME, organism-based; set-up: dose 1 mg/kg, route intravenous; details: in vivo; in short: as §4
Mus musculus [14] = test: Agonist activity at TrkB receptor in C57BL/J6 mouse brain assessed as Akt phosphorylation at serine 473 at 1 mg/kg, po after 1 hr by ELISA; assay type: functional, organism-based; set-up: dose 1 mg/kg; in short: as §2
Mus musculus [15] = test: Agonist activity at TrkB receptor in C57BL/J6 mouse brain assessed as TrkB phosphorylation at tyrosine 816 in cortex at 5 mg/kg, po administered qd for 21 days by immunoblotting analysis; assay type: functional, organism-based; set-up: dose 5 mg/kg
Mus musculus [16] = test: Agonist activity at TrkA receptor in C57BL/J6 mouse brain assessed as TrkA phosphorylation at tyrosine 794 in cortex at 5 mg/kg, po administered qd for 21 days by immunoblotting analysis; assay type: functional, organism-based; set-up: dose 5 mg/kg
Mus musculus [17] = test: Agonist activity at TrkB receptor in C57BL/J6 mouse brain assessed as Akt phosphorylation at serine 473 at 1 mg/kg, po by immunoblotting analysis; assay type: functional, organism-based; set-up: dose 1 mg/kg; in short: as §1
Mus musculus [18] = test: Antidepressant activity in C57BL/J6 mouse assessed as reduction of immobility at 5 mg/kg, po administered qd for 21 days recorded in last 4 mins by forced swim test; assay type: functional, organism-based; set-up: dose 5 mg/kg
In short: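 Male C57BL/6J mice, 2–3 months old, were gavaged daily for 21 days with drug (5 or 2.5 mg/kg) or saline and adapted to the test room for 2 days. With no preswim, each mouse was placed for 6 min in a 16-cm cylinder of 24 °C water, 14 cm deep. Immobility in the last 4 min was scored blind and compared by unpaired t-test (n=6 or 8).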

Mus musculus [19] = test: Agonist activity at TrkB receptor in C57BL/J6 mouse brain assessed as TrkB phosphorylation at tyrosine 706 at 1 mg/kg, po by immunoblotting analysis; assay type: functional, organism-based; set-up: dose 1 mg/kg; in short: as §1
Mus musculus [20] = test: Agonist activity at TrkB receptor in C57BL/J6 mouse brain assessed as Akt phosphorylation at serine 473 at 1 mg/kg, po after 8 hrs by ELISA; assay type: functional, organism-based; set-up: dose 1 mg/kg; in short: as §2
Mus musculus [21] = test: Agonist activity at TrkB receptor in C57BL/J6 mouse brain assessed as Akt phosphorylation at serine 473 at 1 mg/kg, po after 4 hrs by ELISA; assay type: functional, organism-based; set-up: dose 1 mg/kg; in short: as §2
Mus musculus [22] = test: Antidepressant activity in C57BL/J6 mouse assessed as increase in locomotion at 5 mg/kg, po qd for 21 days tested on day 22 by locomotor activity assay; assay type: functional, organism-based; set-up: dose 5 mg/kg
In short: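 Male C57BL/6J mice were gavaged with 5 mg/kg/day or saline vehicle for 21 days. On day 22, ambulation (consecutive photobeam breaks) was recorded in automated chambers for 2 h in 30-min intervals. n=6, two-way ANOVA.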

Mus musculus [23] = test: Agonist activity at TrkB receptor in C57BL/J6 mouse brain assessed as Akt phosphorylation at serine 473 at 1 mg/kg, po after 8 hrs by ELISA relative to control; assay type: functional; in short: as §2

Sequence of BDNF/NT-3 growth factors receptor (Rattus norvegicus) (Q63604 whole entry): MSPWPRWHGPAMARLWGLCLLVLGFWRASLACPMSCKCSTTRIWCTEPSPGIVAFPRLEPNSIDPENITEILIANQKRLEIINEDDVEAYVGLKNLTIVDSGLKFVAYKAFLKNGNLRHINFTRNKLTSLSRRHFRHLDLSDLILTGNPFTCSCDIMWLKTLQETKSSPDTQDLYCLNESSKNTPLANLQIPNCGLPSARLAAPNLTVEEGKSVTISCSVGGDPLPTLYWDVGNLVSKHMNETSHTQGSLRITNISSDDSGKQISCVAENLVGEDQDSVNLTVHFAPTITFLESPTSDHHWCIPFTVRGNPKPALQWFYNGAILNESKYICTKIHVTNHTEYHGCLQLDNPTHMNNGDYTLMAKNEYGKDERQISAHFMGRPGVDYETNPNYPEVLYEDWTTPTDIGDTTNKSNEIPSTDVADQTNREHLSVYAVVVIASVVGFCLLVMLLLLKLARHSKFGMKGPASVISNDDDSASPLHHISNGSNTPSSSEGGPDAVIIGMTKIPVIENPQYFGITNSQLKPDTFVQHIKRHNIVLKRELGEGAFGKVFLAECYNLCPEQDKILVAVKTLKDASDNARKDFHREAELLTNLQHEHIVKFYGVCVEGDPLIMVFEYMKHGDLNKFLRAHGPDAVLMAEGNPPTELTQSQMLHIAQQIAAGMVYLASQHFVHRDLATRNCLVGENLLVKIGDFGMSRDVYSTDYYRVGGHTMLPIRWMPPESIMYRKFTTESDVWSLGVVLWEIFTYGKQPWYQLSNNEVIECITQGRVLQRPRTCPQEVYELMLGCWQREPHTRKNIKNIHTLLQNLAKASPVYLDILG

Row | Structure (SMILES) | Activity [4] | Activity (Mus musculus [2]) | Activity (Mus musculus [3]) | other results
1 | c1ccc2c(c1)cc1ccc3cccc4ccc2c1c34 |  |  |  | Activity (HepG2 [1]): Toxic
2 | CN(C)c1cccc(-c2cc(=O)c3ccc(O)c(O)c3o2)c1 | Active | Active | Active | 
3 | O=c1cc(-c2ccc(F)cc2)[nH]c2c(O)c(O)ccc12 | inactive | Active | Active | 
4 | O=c1cc(-c2ccc(N3CCCC3)cc2)oc2c1ccc1nc[nH]c12 |  |  |  | Activity (HepG2 [5]): Non-toxic; Activity (HepG2 [1]): Non-toxic; Activity (HepG2 [6]): Non-toxic
5 | Br.CN(C)c1ccc(-c2cc(=O)c3ccc(O)c(O)c3o2)cc1 | Active | Active | Active | Activity (Mus musculus [7]): Active; Vz (Mus musculus [8]): 2.117 L/kg; AUClast (Mus musculus [9]): 5930 ng·min/mL; Vdss (Mus musculus [10]): 0.803 L/kg; AUC (Mus musculus [11]): 5943 ng·min/mL; Activity (Mus musculus [12]): Active; beta t1/2 (Mus musculus [13]): 9 min
6 | O=c1cc(-c2cncnc2)oc2c(O)c(O)ccc12 | Active | Active | Active | 
7 | CN(C)c1ccc(-c2cc(=O)c3c(F)cc(O)c(O)c3o2)cc1 | Active | Active | Active | 
8 | O=c1cc(-c2ccc(F)cc2)oc2c(O)c(O)ccc12 | inactive |  |  | 
9 | CN(C)c1ccc(-c2cc(=O)c3ccc4nc[nH]c4c3o2)cc1 | Active | Active | Active | Activity (Mus musculus [7]): Active; Activity (HepG2 [5]): Non-toxic; Activity (HepG2 [1]): Non-toxic; Activity (Mus musculus [15]): Active; Activity (Mus musculus [16]): inactive; Activity (Mus musculus [22]): Active; Activity (Mus musculus [23]): 250%; Activity (Mus musculus [17]; TDE = time-dependent effect): tde; Activity (Mus musculus [18]): Active; Activity (Mus musculus [19]; TDE = time-dependent effect): tde; Activity (HepG2 [6]): Toxic; Activity (Mus musculus [12]): Active

More lines, main results first:

Row | Activity [4] | Structure (SMILES) | Activity (Mus musculus [2]) | Activity (Mus musculus [3]) | other results
10 | inactive | O=c1cc(-c2ccccc2)[nH]c2c(O)c(O)ccc12 | Active | Active | 
11 | Active | O=c1cc(-c2ccccc2)oc2c(O)c(O)cc(F)c12 | Active | Active | 
12 | Active | O=c1c(F)c(-c2ccccc2)oc2c(O)c(O)ccc12 | Active | Active | 
13 | Active | O=c1c(F)c(-c2cccc(O)c2)oc2c(O)c(O)ccc12 | Active | Active | Activity (Mus musculus [14]): Active; Activity (Mus musculus [15]): Active; Activity (Mus musculus [16]): inactive; Activity (Mus musculus [17]): inactive; Activity (Mus musculus [18]): Active; Activity (Mus musculus [19]): inactive; Activity (Mus musculus [20]): inactive; Activity (Mus musculus [21]): inactive
